Sampled rows, rich in hits. Any-hit rate of the full collection: about 1.7%.
Scp1 inh – blocks human Scp-1 phosphatase activity; Q9GZU7; Recombinant Scp1, phosphopeptide, malachite green phosphate absorbance; inhibition, % at 20 µM; hit rate 0.88% among 340,000; AID 493091;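 active means inhibition above about 50% at 20 µM, limit read from the data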;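 further: plate controls were DMSO wells with enzyme for no effect and wells lacking enzyme for full effect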
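Incubation: 45 min enzyme reaction at room temperature / System: truncated SCP-1 phosphatase (76-261aa) / Reagent: Phospho 17-mer peptide substrate / Buffer or medium: Acidic Tris acetate buffer with magnesium and detergent / Signal: absorbance at 630 nm / Doses: one concentration, 20 µM, with 1.0% DMSO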
STEP inh – blocks human striatal-enriched tyrosine phosphatase. P54829. recombinant STEP, OMFP fluorogenic substrate, fluorescence. inhibition, % at 20 µM. hit rate 0.25% among 360,000;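 active means inhibition at 20 µM, scaled per plate between control wells, above about 37%, limit read from the data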;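 further: 0% = DMSO with enzyme and substrate and 100% = substrate only without enzyme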
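System: STEP phosphatase, cell-free reaction; Buffer or medium: Bis-Tris pH 6.0 buffer with DTT, detergent; Incubation: 20 min at room temperature, dark; Measured by: fluorescence, 480/540 nm.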
SUMO1-SIM PPI – alters human SUMO1 binding to SIM partners. P63165. SUMO1 binding to a labelled peptide, TR-FRET, 1 h. inhibition, % at 20 µM. hit rate 0.33% among 360,000; in the data active means inhibition above about 37%
LMPTP inh – LMPTP (human) inhibition; P24666; recombinant LMPTP-A, OMFP fluorogenic substrate, fluorescence intensity; AID 651560; hit rate 0.22% among 360,000; inhibition, % at 20 µM;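 active means compounds that cut the enzyme signal by at least half of the control window in the single-dose screen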;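 further: plate controls were DMSO wells with enzyme plus substrate for no effect and substrate without enzyme for full effect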
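Assay system: LMPTP-A enzyme. Input: 0.625 nM LMPTP-A final. Probe or stimulus: 400 µM OMFP. Compound dosing: single 20 µM dose. Schedule: 50 min dark incubation at room temperature. Detection: fluorescence intensity of OMFP turnover product. Read-out: percent inhibition versus substrate-only and uninhibited controls. Benchmarks: no-enzyme low control, uninhibited high control.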
DNMT1 inh – inhibitors of human DNMT1; P26358; DNMT1 molecular beacon, Hinp1I cleavage, fluorescence; inhibition (reported as % activation of signal), % at 10 µM; hit rate 0.83% among 360,000; in the data active means inhibition above about 50%
Target sequence (P26358 504-1616 limits assumed): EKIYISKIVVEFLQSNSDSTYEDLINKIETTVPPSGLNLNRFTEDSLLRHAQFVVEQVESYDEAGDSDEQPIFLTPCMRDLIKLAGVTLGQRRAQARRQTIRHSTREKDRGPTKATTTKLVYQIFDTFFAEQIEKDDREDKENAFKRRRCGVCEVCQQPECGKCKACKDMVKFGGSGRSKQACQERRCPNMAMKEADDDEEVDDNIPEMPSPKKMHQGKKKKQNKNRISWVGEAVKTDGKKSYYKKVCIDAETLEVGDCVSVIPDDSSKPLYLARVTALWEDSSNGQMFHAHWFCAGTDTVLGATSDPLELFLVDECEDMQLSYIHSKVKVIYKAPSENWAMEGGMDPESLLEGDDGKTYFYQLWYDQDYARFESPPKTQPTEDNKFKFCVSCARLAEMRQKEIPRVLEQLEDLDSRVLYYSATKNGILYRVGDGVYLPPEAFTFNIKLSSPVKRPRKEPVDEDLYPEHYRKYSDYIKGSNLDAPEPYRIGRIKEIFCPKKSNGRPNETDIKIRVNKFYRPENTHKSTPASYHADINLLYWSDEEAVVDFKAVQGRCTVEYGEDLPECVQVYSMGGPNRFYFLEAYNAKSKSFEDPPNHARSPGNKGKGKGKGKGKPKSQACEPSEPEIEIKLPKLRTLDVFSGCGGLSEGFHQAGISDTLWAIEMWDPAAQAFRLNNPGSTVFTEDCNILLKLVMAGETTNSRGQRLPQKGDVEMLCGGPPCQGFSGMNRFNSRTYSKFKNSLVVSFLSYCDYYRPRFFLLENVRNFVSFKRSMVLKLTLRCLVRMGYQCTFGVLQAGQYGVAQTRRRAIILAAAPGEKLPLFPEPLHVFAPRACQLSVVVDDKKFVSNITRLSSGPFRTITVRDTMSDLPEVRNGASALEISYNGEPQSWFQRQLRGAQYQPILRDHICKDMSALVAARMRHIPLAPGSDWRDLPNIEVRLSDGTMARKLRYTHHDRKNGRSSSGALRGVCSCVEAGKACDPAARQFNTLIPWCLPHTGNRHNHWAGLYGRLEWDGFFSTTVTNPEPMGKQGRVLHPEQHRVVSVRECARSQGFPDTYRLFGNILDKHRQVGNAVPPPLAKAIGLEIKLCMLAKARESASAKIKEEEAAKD
DNMT1 interf DR – beacon fluorescence artifact, dose response counter-screen. molecular beacon fluorescence, spectral interference counter-screen. AID 602382. 200 tested, under 10 active. shares compounds with DNMT1 inh. IC50, µM; call rule not given here
DNMT1 inh conf – DNMT1 inhibition confirmation, single concentration | shares compounds with DNMT1 inh | DNMT1 molecular beacon HinP1I cleavage, fluorescence | inhibition, % at 10 µM | hit rate 8% among 2,300;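 active means average inhibition of at least 30% in the single-concentration confirmation test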
DNMT1 interf – beacon fluorescence artifact counter-screen | shares compounds with DNMT1 inh | DNMT1 molecular beacon spectral interference counterscreen, fluorescence 485/520 | activation (fluorescence interference), % at 10 µM | hit rate 1% among 2,300;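 active means activation of at least 30% at 10 µM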;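 further: DNMT1 catalytic domain with a HinP1I cleavage step and a FAM/dabcyl DNA beacon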
Starred values were filed as active, the others as inactive; / = no result given.

SMILES	Scp1 inh	STEP inh	SUMO1-SIM PPI	LMPTP inh	DNMT1 inh	DNMT1 inh conf	DNMT1 interf	others
CCOc1ccc(N=c2cc(-c3ccc(OC)cc3)oc3ccccc23)cc1	13.6	1.3	-3.6	8.8	95.4*	1.7	3.8
CCCCN(C(=O)c1cccc(-n2cccc2)c1)c1c(N)n(Cc2ccccc2)c(=O)[nH]c1=O	/	6.8	33.3	10.3	92.5*	7.0	0.0
COc1cc(/C=N/Nc2ccc(F)cc2F)cc(OC)c1OC	-8.7	2.2	-4.2	0.8	-0.3	/	/
O=C(NCc1ccc2c(c1)OCO2)c1cc2ncc(Br)cn2n1	72.3*	-0.4	1.6	51.9*	70.8*	4.0	0.4
O=C(CCC(=O)N1CCN(Cc2ccc(F)cc2)CC1)Nc1nnc(C2CCCCC2)s1	-2.5	-1.2	2.9	0.1	-0.4	/	/
Cc1cc(/C=C2\SC(=S)N(Cc3ccco3)C2=O)c(C)n1-c1cccnc1	-3.8	4.7	-16.8	6.4	-7.7	/	/
O=C1CCCCC1Nc1ccc(Br)cc1 (configuration not stated)	-10.4	-1.1	-6.9	0.1	-5.4	/	/
Cc1ccsc1C(=O)C1CCCN(Cc2cccn2-c2ccc(Cl)cn2)C1 (configuration not stated)	26.3	3.2	-1.3	1.0	112.7*	0.5	-2.0
COc1ccc(CCn2c(N)c(C(=O)NCc3ccco3)c3nc4ccccc4nc32)cc1OC	-5.5	3.0	43.9*	5.1	54.2*	8.6	8.8
CCN(CC)CCC(=O)Nc1cccc2c1C(=O)c1ccccc1C2=O	-4.2	3.3	-36.1	1.2	73.1*	52.8*	0.8	DNMT1 interf DR=>99
NC(=O)CC(NC(=O)Cc1cccc2ccccc12)c1ccc(NC2CCCCCCC2)c([N+](=O)[O-])c1 (configuration not stated)	-0.2	3.2	-0.3	1.4	59.6*	1.1	5.8
CCOC(=O)c1ccc(-c2ccc(/C=N/NC(=O)CN(c3cccc(C)c3)S(C)(=O)=O)o2)cc1	9.5	-1.5	6.3	0.9	57.0*	3.5	2.3
COc1ccc(/C=N/Nc2cc(N3CCCC3)nc(N3CCCC3)n2)cc1	-3.7	7.1	3.1	23.3	58.2*	0.8	-9.7
COCCN1C(=O)/C(=C2/C(=O)N(CC(=O)Nc3ccccc3Cl)c3ccccc32)SC1=S	-5.5	7.8	-7.2	5.5	-2.4	/	/
C=CCn1c(C)cc(C(=O)Cn2ncc(Cl)c(Cl)c2=O)c1C	3.0	4.2	-3.6	22.0	103.5*	1.0	-3.9
O=C(Nc1ccc(N2CCCC2)cc1)c1ccccc1F	-4.0	1.9	-0.9	43.0	72.4*	3.5	10.0
COc1cccc(CNC(=O)Cc2ccc(Br)cc2)c1	-0.2	-1.9	7.2	-0.3	69.7*	1.9	2.1
Nc1ccc2c3c(cccc13)C(=O)N(c1ccccc1)C2=O	-10.7	-154.0	-50.3	-7.3	59.7*	145.6*	115.1*
O=C(c1ccc2c(=O)n3c(nc2c1)CCC3)N1CCN(S(=O)(=O)c2cccc(F)c2)CC1	-4.9	-0.3	4.0	-0.8	79.3*	-9.6	2.7
O=C(Nc1ccc(Oc2ccccc2)cc1)c1csc(COCCO)n1	/	0.3	4.7	0.3	63.9*	1.4	3.4
Cc1ccc(C(=O)NCCNc2nc3cc(C)c(C)cc3cc2C)cc1	5.0	3.0	24.2	1.3	55.8*	6.2	0.9
COc1cccc(CN2CC(C(=O)N3CCOCC3)CCC2=O)c1 (configuration not stated)	-7.4	-2.5	2.6	-1.2	-0.8	/	/
O=C(O)C/C(=C\c1cc(Cl)c2c(c1)OCO2)c1nc2ccccc2s1	27.6	0.0	-12.7	10.2	52.9*	16.5	7.8
N#Cc1cn(-c2ccccc2)nc1-c1cc2ccccc2oc1=O	1.6	4.0	17.5	1.3	-6.2	/	/
COc1ccc(OCCCC(=O)N(C)CC(=O)Nc2c(C)cccc2C)cc1	-3.4	-3.2	4.9	-0.4	5.3	/	/
SMILES	Scp1 inh	STEP inh	SUMO1-SIM PPI	LMPTP inh	DNMT1 inh	DNMT1 inh conf	DNMT1 interf	others
Cc1ccc(Nc2nnc(SCc3nc4ccccc4c(=O)[nH]3)s2)cc1	0.2	-0.8	-0.3	0.1	66.0*	1.8	-1.4
Cc1ccc(C)c(S(=O)(=O)N2CCCCC2CCNC(=O)C(=O)NCc2ccncc2)c1 (configuration not stated)	1.2	-0.8	0.9	-0.4	-5.9	/	/
C=CCn1c(SCC(=O)NC2CCCC2)nc2ccccc21	/	-2.2	3.3	2.0	70.1*	2.6	3.2
Nc1cccc(C(=O)OCC(=O)Nc2cccc3c2C(=O)c2ccccc2C3=O)c1	17.4	-3.0	18.5	0.1	-10.4	/	/
O=C(Nc1ccc(Br)cn1)c1cccc(-c2cc3ccccc3oc2=O)c1	25.4	5.1	-3.0	12.0	64.2*	1.4	-3.5
Nc1nc(=S)c2ncn([C@@H]3O[C@H](CO)[C@@H](O)[C@H]3O)c2[nH]1	-8.8	2.3	1.8	-1.4	4.3	/	/
COc1ccc(Cl)cc1C(=O)NC1CC(C)(C)NC(C)(C)C1	/	-0.7	-0.5	0.2	0.4	/	/
COc1ccc(CCCNC(=O)C2(C)Cc3c(-c4ccc(NC(C)=O)cc4)ccnc3O2)cc1 (configuration not stated)	/	-1.3	-9.0	0.0	0.3	/	/
O=C(NC1(O)C(=O)c2ccccc2C1=O)c1ccccc1	-3.6	8.9	28.2	0.8	34.0	/	/
CC(=O)Nc1ccc(CNc2nc3cc(-c4cccc(C(F)(F)F)c4)sc3c(=O)n2C)cc1	/	-0.2	-10.4	4.8	60.7*	4.6	7.2
COc1ccc(/C=C(\C#N)C(=O)Nc2cc(C)c(Cl)cc2OC)cc1O	-6.8	6.3	5.0	8.0	70.1*	5.3	-2.2
COc1cc(/C=C2\C(=O)NN(c3ccccc3)C2=O)cc([N+](=O)[O-])c1O	13.1	7.3	-5.4	4.6	29.1	/	/
Fc1cccc(CSc2ncnc3c2ncn3C2CCCCO2)c1 (configuration not stated)	3.3	0.9	1.0	1.1	-0.5	/	/
CCCCN1CC(=O)N2[C@H]3c4ccc(OC)cc4OC[C@@H]3[C@H](c3ccccc3)[C@]2(C)C1=O	-11.4	-1.7	4.7	0.5	0.2	/	/
CC(C)CN(C(=O)CSc1nnc(C2CC2)n1-c1ccccc1)C1CCS(=O)(=O)C1 (configuration not stated)	-4.9	-0.8	-3.6	-0.3	0.6	/	/

Bioassay records (PubChem BioAssay)
